Reference: ChEMBL document CHEMBL4359856, “Strategies to develop selective CB2 receptor agonists from indole carboxamide synthetic cannabinoids” (Eur J Med Chem, 2019)

Key:
[1] = biological target: T1, Cannabinoid receptor 2 (Homo sapiens, UniProt P34972); test: Agonist activity at human CB2 receptor expressed in AtT-20 cells measured every 2 secs for 2 mins by FLIPR assay; format: cell-based
Method in brief: (§1)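 After vehicle subtraction, the change was taken as % of baseline. The final DMSO concentration was ≤0.1%. EC50 came from four-parameter concentration–response fits. Each experiment was run in duplicate, with at least three independent experiments; values are mean ± SEM.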

[2] = biological target: T2, Cannabinoid receptor 1 (Homo sapiens, UniProt P21554); test: Agonist activity at human CB1 receptor expressed in AtT-20 cells measured every 2 secs for 2 mins by FLIPR assay; format: cell-based; method in brief: as §1
T2 sequence (P21554 whole entry): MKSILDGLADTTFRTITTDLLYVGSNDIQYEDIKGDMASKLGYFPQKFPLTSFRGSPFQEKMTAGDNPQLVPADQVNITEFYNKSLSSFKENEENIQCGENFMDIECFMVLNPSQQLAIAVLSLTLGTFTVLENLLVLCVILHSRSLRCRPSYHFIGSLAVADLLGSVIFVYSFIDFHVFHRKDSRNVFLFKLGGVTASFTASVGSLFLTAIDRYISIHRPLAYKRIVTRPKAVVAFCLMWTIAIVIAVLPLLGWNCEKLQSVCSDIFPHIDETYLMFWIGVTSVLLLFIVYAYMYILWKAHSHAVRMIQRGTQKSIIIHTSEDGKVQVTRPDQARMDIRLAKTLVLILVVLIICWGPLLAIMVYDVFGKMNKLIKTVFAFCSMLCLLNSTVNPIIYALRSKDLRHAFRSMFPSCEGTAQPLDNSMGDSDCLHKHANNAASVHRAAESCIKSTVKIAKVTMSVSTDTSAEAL

[3] = biological target: T1, Cannabinoid receptor 2; test: Agonist activity at human CB2 receptor expressed in AtT-20 cells at 1 uM measured every 2 secs for 2 mins by FLIPR assay relative to control; format: cell-based
Method in brief: as §1, with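 “In AtT-20 cells stably expressing human CB1 or CB2, membrane-potential dye fluorescence (530/565 nm) was recorded at 37 °C. After” for “After”, “fits. […]” for “fits.”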

[4] = biological target: T2, Cannabinoid receptor 1; test: Agonist activity at human CB1 receptor expressed in AtT-20 cells at 10 uM measured every 2 secs for 2 mins by FLIPR assay relative to control; format: cell-based; conditions: read-out: Activity
[5] = biological target: T1, Cannabinoid receptor 2; test: Agonist activity at human CB2 receptor expressed in AtT-20 cells at 10 uM measured every 2 secs for 2 mins by FLIPR assay relative to control; format: cell-based
[6] = biological target: T2, Cannabinoid receptor 1; test: Agonist activity at human CB1 receptor expressed in AtT-20 cells at 1 uM measured every 2 secs for 2 mins by FLIPR assay relative to control; format: cell-based; method in brief: as §1
[7] = Selectivity index, ratio of EC50 for human CB1 receptor expressed in AtT-20 cells to EC50 for human CB2 receptor expressed in AtT-20 cells

T1 sequence (P34972 whole entry): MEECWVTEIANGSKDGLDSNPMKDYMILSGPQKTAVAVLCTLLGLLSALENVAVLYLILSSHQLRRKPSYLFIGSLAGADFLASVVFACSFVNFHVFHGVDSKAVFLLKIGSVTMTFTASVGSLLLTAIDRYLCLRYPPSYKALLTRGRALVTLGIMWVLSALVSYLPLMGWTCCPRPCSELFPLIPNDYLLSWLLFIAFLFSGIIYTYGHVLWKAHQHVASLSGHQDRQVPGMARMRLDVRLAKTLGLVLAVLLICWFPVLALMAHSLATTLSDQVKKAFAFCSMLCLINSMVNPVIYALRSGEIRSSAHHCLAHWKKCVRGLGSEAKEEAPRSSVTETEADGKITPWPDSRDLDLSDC

Q: With `CCCCCn1c(C(=O)N[C@H](C(N)=O)C(C)(C)C)cc2ccccc21` as the compound, how does the EC50 [1] read?
A: 0.189 µM

Q: What about the EC50 [2] of the same compound?
A: > 10 µM

Q: What about the Emax [3] of the same compound?
A: 73%

Q: What about the activity at 10 µM [4] of the same compound?
A: < 50%

Q: With `CCCCCn1cccc2c(C(=O)NC34CC5CC(CC(C5)C3)C4)cnc1-2` as the compound, how does the Activity [5] read?
A: < 50%

Q: And the activity at 10 µM [4]?
A: < 50%

Q: With `CCCCCn1c(C(=O)NC(C)(C)c2ccccc2)cc2ccccc21` as the compound, how does the activity at 10 µM [4] read?
A: < 50%

Q: With `COC(=O)[C@@H](NC(=O)c1cc2ccccc2n1CCCCCO)C(C)C` as the compound, how does the Activity [5] read?
A: < 50%

Q: What about the activity at 10 µM [4] of the same compound?
A: < 50%

Q: For `CC(C)(C)[C@H](NC(=O)c1cc2ccccc2n1CCCCCO)C(N)=O`, which activity at 10 µM [4] is on record?
A: < 50%

Q: With `CCCCCn1c(C(=O)NC23CC4CC(CC(C4)C2)C3)cc2cccnc21` as the compound, how does the Activity [5] read?
A: < 50%

Q: And the activity at 10 µM [4]?
A: < 50%

Q: With `CCCCCn1cc(C(=O)N[C@H](C(=O)OC)C(C)C)c2cccnc21` as the compound, how does the EC50 [1] read?
A: 0.015 µM

Q: What about the Emax at 1 µM [6] of the same compound?
A: 97%

Q: What about the EC50 [2] of the same compound?
A: 0.056 µM

Q: And the Emax [3]?
A: 98%

Q: For `CCCCCCC(C)(C)c1ccc([C@@H]2C[C@H](O)CC[C@H]2CCCO)c(O)c1`, which Emax [3] is on record?
A: 106%

Q: For `CC(C)(C)[C@H](NC(=O)c1cn(CCCCCO)c2ncccc12)C(N)=O`, which EC50 [1] is on record?
A: 0.05 µM

Q: And the Emax at 1 µM [6]?
A: 98%

Q: And the EC50 [2]?
A: 0.491 µM

Q: What about the Emax [3] of the same compound?
A: 96%

Q: For `CC(C)(NC(=O)c1cc2ccccc2n1CCCCCO)c1ccccc1`, which EC50 [1] is on record?
A: 0.217 µM

Q: And the Emax [3]?
A: 88%

Q: And the activity at 10 µM [4]?
A: < 50%

Q: With `CCCCCn1cc(C(=O)N[C@H](C(=O)OC)C(C)(C)C)c2cccnc21` as the compound, how does the EC50 [1] read?
A: 0.0043 µM

Q: What about the Emax at 1 µM [6] of the same compound?
A: 103%

Q: And the EC50 [2]?
A: 0.0017 µM

Q: What about the Emax [3] of the same compound?
A: 102%

Q: What does the source list for `CC(C)(C)[C@H](NC(=O)c1cc2ccccc2n1CCCCC(F)F)C(N)=O`?
A: EC50 [1]: 5.46 µM; Emax [3]: 128%; activity at 10 µM [4]: < 50%

Q: What does the source list for `CCCCCn1nc(C(=O)NC23CC4CC(CC(C4)C2)C3)c2cccnc21`?
A: EC50 [1]: 0.122 µM; Ratio EC50 [7]: 7; Emax at 1 µM [6]: 97%; EC50 [2]: 0.824 µM; Emax [3]: 104%

Q: For `CCCCCn1cc(C(=O)NC(C)(C)c2ccccc2)c2cccnc21`, which EC50 [1] is on record?
A: 0.104 µM

Q: What about the Emax at 1 µM [6] of the same compound?
A: 106%

Q: And the EC50 [2]?
A: 0.035 µM

Q: And the Emax [3]?
A: 96%

Q: For `O=C(NC12CC3CC(CC(C3)C1)C2)c1cn(CCCCCO)c2ncccc12`, which EC50 [1] is on record?
A: 0.049 µM

Q: What about the EC50 [2] of the same compound?
A: > 10 µM

Q: What about the Emax [3] of the same compound?
A: 93%

Q: What about the activity at 10 µM [4] of the same compound?
A: < 50%

Q: With `CCCCCn1c(C(=O)NC23CC4CC(CC(C4)C2)C3)cc2ccccc21` as the compound, how does the activity at 10 µM [4] read?
A: < 50%

Q: Which EC50 [1] does the source give for `CC(C)(NC(=O)c1cn(CCCCCO)c2ncccc12)c1ccccc1` here?
A: 0.152 µM

Q: And the Emax at 1 µM [6]?
A: 110%

Q: What about the EC50 [2] of the same compound?
A: 0.466 µM

Q: And the Emax [3]?
A: 95%

Q: For `COC(=O)[C@@H](NC(=O)c1cn(CCCCCO)c2ncccc12)C(C)(C)C`, which EC50 [1] is on record?
A: 0.019 µM

Q: And the Emax at 1 µM [6]?
A: 99%

Q: What about the EC50 [2] of the same compound?
A: 0.234 µM

Q: What about the Emax [3] of the same compound?
A: 96%

Q: Which EC50 [1] does the source give for `CCCCCn1c(C(=O)N[C@H](C(=O)OC)C(C)C)cc2ccccc21` here?
A: 0.713 µM

Q: What about the Emax [3] of the same compound?
A: 74%

Q: And the activity at 10 µM [4]?
A: < 50%

Q: Which EC50 [1] does the source give for `CCCCCn1cc(C(=O)NC23CC4CC(CC(C4)C2)C3)c2cccnc21` here?
A: 0.043 µM

Q: And the “Ratio EC50” value [7]?
A: 3.5

Q: What about the Emax at 1 µM [6] of the same compound?
A: 75%

Q: What about the EC50 [2] of the same compound?
A: 0.152 µM

Q: What about the Emax [3] of the same compound?
A: 101%

Q: Which results are given for `COC(=O)[C@@H](NC(=O)c1cc2ccccc2n1CCCCCO)C(C)(C)C`?
A: Activity [5]: < 50%; activity at 10 µM [4]: < 50%

Q: With `CCCCCn1cc(C(=O)N[C@H](C(N)=O)C(C)(C)C)c2cccnc21` as the compound, how does the EC50 [1] read?
A: 0.005 µM

Q: And the Emax at 1 µM [6]?
A: 110%

Q: And the EC50 [2]?
A: 0.004 µM

Q: What about the Emax [3] of the same compound?
A: 94%

Q: With `CCCCCn1c(C(=O)N[C@H](C(=O)OC)C(C)(C)C)cc2ccccc21` as the compound, how does the activity at 10 µM [4] read?
A: < 50%

Q: Which results are given for `CCCCCn1c(C(=O)N[C@H](C(N)=O)C(C)C)cc2ccccc21`?
A: EC50 [1]: 0.741 µM; Emax [3]: 74%; activity at 10 µM [4]: < 50%

Q: Which EC50 [1] does the source give for `CCCCCn1cc(C(=O)N[C@H](C(N)=O)C(C)C)c2cccnc21` here?
A: 0.058 µM

Q: What about the Emax at 1 µM [6] of the same compound?
A: 117%

Q: And the EC50 [2]?
A: 0.121 µM

Q: What about the Emax [3] of the same compound?
A: 103%

Q: With `CC(C)[C@H](NC(=O)c1cc2ccccc2n1CCCCCO)C(N)=O` as the compound, how does the Activity [5] read?
A: < 50%

Q: What about the activity at 10 µM [4] of the same compound?
A: < 50%

Q: What does the source list for `CCCCCn1cc(C(=O)NC23CC4CC(CC(C4)C2)C3)c2ccccc21`?
A: EC50 [1]: 0.096 µM; Emax at 1 µM [6]: 108%; EC50 [2]: 0.074 µM; Emax [3]: 85%
